Tests used:
Assay type in all cases: physicochemical
[1] = Transnitrosation activity assessed as pseudo first order rate constant at 0.45 mM in presence of 5 mM GSH at pH 1.5 at 37 degC under dark condition; settings: pH 1.5, 450 µM
Procedure, shortened: (§1)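 Pseudo-first-order kobs for GSNO formation was measured at 0.45 mM N-nitrosamine, 5.0 mM GSH with DTPA, and 37 °C, with pH set by HCl (pH-rate profile 1.4–3.3). kobs was the least-squares slope of the initial linear part of ln{[GSNO∞]/([GSNO∞]−[GSNO])} versus time, taking GSNO∞ as the initial nitroso compound level (0.45 mM). There were three separate trials.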

[2] = Transnitrosation activity assessed as S-nitrosoglutathione yield at 0.45 mM in presence of 5 mM GSH at pH 1.5 at 37 degC under dark condition after 24 hrs; settings: pH 1.5, 24 h, 450 µM
Procedure, shortened: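 Reaction run at 0.45 mM N-nitrosamine and 5.0 mM GSH, with DTPA, at pH 1.5 (HCl) and 37 °C in the dark. After 24 h, yield was calculated as GSNO formed divided by N-nitrosamine consumed.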

[3] = Transnitrosation activity assessed as compound consumption level at 0.45 mM in presence of 5 mM GSH at pH 1.5 at 37 degC under dark condition after 24 hrs; settings: pH 1.5, 24 h, 450 µM
Procedure, shortened: (§2)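 Nitrosamine (4.5 mM acetonitrile stock, 0.45 mM final) added to GSH (5.0 mM) with DTPA. The mixture was acidified to pH 1.5 with 0.1 M HCl and held at 37 °C in the dark. GSNO formation was followed against time, and data were taken after 24 h.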

[4] = Transnitrosation activity assessed as S-nitrosoglutathione level at 0.45 mM in presence of 5 mM GSH at pH 1.5 at 37 degC under dark condition; settings: pH 1.5, 450 µM; procedure, shortened: as §2
[5] = Transnitrosation activity assessed as pseudo first order rate constant at 0.45 mM in presence of 5 mM GSH at pH 1.7 at 37 degC under dark condition; settings: pH 1.7, 450 µM; procedure, shortened: as §1
[6] = Transnitrosation activity assessed as pseudo first order rate constant at 0.45 mM in presence of 5 mM GSH at pH 2 at 37 degC under dark condition; settings: pH 2, 450 µM; procedure, shortened: as §1
[7] = Transnitrosation activity assessed as pseudo first order rate constant at 0.45 mM in presence of 5 mM GSH at pH 1.4 at 37 degC under dark condition; settings: pH 1.4, 450 µM; procedure, shortened: as §1
[8] = Transnitrosation activity assessed as pseudo first order rate constant at 0.45 mM in presence of 5 mM GSH at pH 2.8 at 37 degC under dark condition; settings: pH 2.8, 450 µM; procedure, shortened: as §1
[9] = Transnitrosation activity assessed as pseudo first order rate constant at 0.45 mM in presence of 5 mM GSH at pH 3.4 at 37 degC under dark condition; settings: pH 3.4, 450 µM
[10] = Transnitrosation activity assessed as pseudo first order rate constant at 0.45 mM in presence of 5 mM GSH at pH 2.2 at 37 degC under dark condition; settings: pH 2.2, 450 µM; procedure, shortened: as §1

Row | Compound | K [1] | Activity [2] | Activity [3] | Activity [4] | log K [5] | log K [6] | log K [7] | log K [8] | log K [9] | log K [10]
1 | CN(C)C(=S)C1CSCN1N=O (stereo not drawn) | 405 ×10⁻⁷ /s | 84% | 0.45 mM | 0.38 mM | – | – | – | – | – | –
2 | CNC(=S)C1CSCN1N=O (stereo not drawn) | 464 ×10⁻⁷ /s | 85% | 0.45 mM | 0.38 mM | – | – | – | – | – | –
3 | NC(=S)C1CSCN1N=O (stereo not drawn) | 1301 ×10⁻⁷ /s | 95% | 0.45 mM | 0.43 mM | -4.24 | -5.24 | -3.73 | -6.16 | -6.37 | -4.73

Source: ChEMBL document CHEMBL3621094, “Effect of alkyl group on transnitrosation of N-nitrosothiazolidine thiocarboxamides” (Bioorg Med Chem, 2015)
